Experimental data published in PMC9652259 (Clinical Pharmacokinetics, 2022).
Blank lines part the entries; values can stand above or below the molecule they belong to.

What was measured:
[1] = co-administration with probenecid, healthy subjects ref 12; cited from earlier work
[2] = Esomeprazole; assay type: in vivo, human; conditions: for AUC(0-inf) / Cmax: human, plasma, oral, Geometric LS mean, ANOVA
Outline: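 Healthy adults (18–60 y, BMI 18–30 kg/m2) in an open-label randomized two-period crossover with a 10-day washout. Single 600 mg oral dose (3 × 200 mg capsules) alone or with esomeprazole 40 mg, fasted at least 8–10 h plus 4 h post-dose. Plasma was assayed by LC-MS/MS (30–3750 ng/mL). ANOVA on ln Cmax/AUC∞ gave 90% CIs of geometric LS mean ratios.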

[3] = Itraconazole; assay type: in vivo, human
Outline: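 Healthy adults (18–60 y) in a two-treatment crossover with a 10-day washout. Single 600 mg oral dose given alone or with itraconazole 200 mg oral solution, with overnight fast (at least 8–10 h) and 4 h post-dose fast. Sampling extended to 312 h. Plasma was quantified by validated LC-MS/MS. ANOVA of log-transformed Cmax and AUC∞ gave two-sided 90% CIs of geometric LS mean ratios.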

[4] = Rifampin; assay type: in vivo, human
Outline: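 Crossover in healthy adults (18–60 y, BMI 18–30 kg/m2) with a 10-day washout. Single oral 600 mg dose given alone or with rifampin 600 mg (2 × 300 mg capsules), taken with 240 mL water after at least 8–10 h fasting and 4 h further fasting. Plasma was measured by LC-MS/MS (30–3750 ng/mL). ANOVA (treatment, period, sequence, subject within sequence) on log Cmax/AUC∞ gave 90% CIs.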

[5] = Probenecid; assay type: in vivo, human
Outline: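 Two-treatment crossover in healthy subjects (18–60 y, BMI 18–32 kg/m2) with a 17-day washout. A 600 mg oral capsule dose was given alone or with probenecid 500 mg tablet, after fasting at least 8–10 h and for 4 h post-dose. Plasma was collected through 312 h and measured by LC-MS/MS. Ratios came from ANOVA of ln-transformed Cmax and AUC∞ with 90% CIs.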

[6] = Four phase I DDI studies overall; assay type: in vivo, human
Outline: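 Across four crossover studies, healthy subjects received a single 600 mg oral dose fasted. Tmax came from plasma LC-MS/MS profiles, with BLQ values set to zero or missing by position. Safety covered adverse events, physical examination, vital signs, 12-lead ECG and laboratory tests. The investigator graded severity and causality. Analysis was descriptive over all subjects dosed at least once.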

[7] = molecular target: CYP3A4 (Homo sapiens, UniProt P08684); assay: In vitro mechanism-based inactivation of CYP3A4; assay type: biochemical
Sequence of CYP3A4 (P08684 whole entry): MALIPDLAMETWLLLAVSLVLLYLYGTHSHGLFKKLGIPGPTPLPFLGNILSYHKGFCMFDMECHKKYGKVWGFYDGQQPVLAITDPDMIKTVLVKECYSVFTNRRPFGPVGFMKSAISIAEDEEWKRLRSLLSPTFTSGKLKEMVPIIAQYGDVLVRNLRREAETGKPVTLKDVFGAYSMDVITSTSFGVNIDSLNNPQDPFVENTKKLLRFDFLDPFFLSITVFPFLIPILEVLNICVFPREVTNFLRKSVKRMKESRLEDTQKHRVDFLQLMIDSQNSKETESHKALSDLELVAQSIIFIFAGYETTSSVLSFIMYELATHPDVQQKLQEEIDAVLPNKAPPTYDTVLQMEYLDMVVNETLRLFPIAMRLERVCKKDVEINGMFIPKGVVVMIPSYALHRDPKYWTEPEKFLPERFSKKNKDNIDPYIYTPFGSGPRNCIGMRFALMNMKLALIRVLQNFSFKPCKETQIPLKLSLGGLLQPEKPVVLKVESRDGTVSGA

[8] = Solubility versus pH; assay type: physicochemical; conditions: dependence on pH
[9] = molecular target: T1, OAT1 (Homo sapiens, UniProt Q4U2R8); assay: In vitro OAT1 substrate assessment; assay type: in vitro ADME; conditions: in vitro data
T1 sequence (Q4U2R8 1-563): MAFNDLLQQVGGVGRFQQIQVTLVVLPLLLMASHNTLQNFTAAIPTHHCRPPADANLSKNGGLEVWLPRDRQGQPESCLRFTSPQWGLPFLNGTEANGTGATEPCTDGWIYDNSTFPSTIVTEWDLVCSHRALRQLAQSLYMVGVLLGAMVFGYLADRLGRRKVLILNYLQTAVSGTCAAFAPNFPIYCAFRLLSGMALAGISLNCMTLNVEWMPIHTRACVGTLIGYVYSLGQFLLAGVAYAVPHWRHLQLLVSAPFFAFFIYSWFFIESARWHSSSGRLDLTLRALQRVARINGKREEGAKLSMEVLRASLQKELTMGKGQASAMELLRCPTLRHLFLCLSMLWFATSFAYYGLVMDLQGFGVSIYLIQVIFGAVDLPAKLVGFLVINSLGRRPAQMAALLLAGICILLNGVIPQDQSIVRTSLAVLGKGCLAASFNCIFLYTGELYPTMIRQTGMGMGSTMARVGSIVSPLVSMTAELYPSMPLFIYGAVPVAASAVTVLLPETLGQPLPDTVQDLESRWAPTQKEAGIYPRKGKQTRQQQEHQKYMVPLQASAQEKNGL

[10] = molecular target: cytochrome P450 (CYP) 3A4 (Homo sapiens, UniProt P08684); assay: In vitro metabolism: enzyme responsible; assay type: in vitro ADME; conditions: in vitro studies
Sequence of cytochrome P450 (CYP) 3A4 (P08684 whole entry): as the sequence (P08684 whole entry) above

[11] = molecular target: T2, UGT1A4 (Homo sapiens, UniProt P22310); assay: UGT substrate / metabolite formation; assay type: in vitro ADME; conditions: generates ZAAD-1006a
T2 sequence (P22310 29-534): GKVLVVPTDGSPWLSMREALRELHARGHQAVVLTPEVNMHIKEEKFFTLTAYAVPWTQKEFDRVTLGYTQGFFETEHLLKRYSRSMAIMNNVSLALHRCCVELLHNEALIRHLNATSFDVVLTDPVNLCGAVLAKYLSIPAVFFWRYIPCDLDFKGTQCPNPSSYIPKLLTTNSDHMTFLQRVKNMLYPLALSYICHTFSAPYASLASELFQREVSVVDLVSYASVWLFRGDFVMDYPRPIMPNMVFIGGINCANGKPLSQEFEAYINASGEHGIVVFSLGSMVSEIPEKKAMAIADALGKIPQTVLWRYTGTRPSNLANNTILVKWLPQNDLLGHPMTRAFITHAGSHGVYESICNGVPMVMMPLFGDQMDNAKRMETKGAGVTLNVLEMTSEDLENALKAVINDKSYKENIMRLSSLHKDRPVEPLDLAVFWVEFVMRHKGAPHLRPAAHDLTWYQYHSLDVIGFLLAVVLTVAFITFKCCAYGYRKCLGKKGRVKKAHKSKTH

[12] = co-administered with esomeprazole vs alone
[13] = pexidartinib + esomeprazole vs pexidartinib alone
[14] = co-administered with itraconazole vs alone
[15] = pexidartinib + itraconazole vs pexidartinib alone
[16] = co-administered with rifampin vs alone
[17] = pexidartinib + rifampin vs pexidartinib alone
[18] = pexidartinib + probenecid vs pexidartinib alone

SMILES: CCCc1nc(C(C)(C)O)c(C(=O)O)n1Cc1ccc(-c2ccccc2-c2nnn[nH]2)cc1 [olmesartan]
increase in AUC [1]: approximately 50%

decrease in AUC∞ [2, 12]: ~47%
decrease in Cmax [2, 12]: approximately 55%
AUC(0-inf) ([2]; 600 mg, pexidartinib alone): 104000 ng·h/mL
Cmax ([2]; 600 mg, pexidartinib alone): 6430 ng/mL
AUC(0-inf) ([2]; pexidartinib + esomeprazole): 55400 ng·h/mL
Cmax ([2]; pexidartinib + esomeprazole): 2920 ng/mL
AUC∞, Geometric LS mean ratio (90% CI) [2, 13]: 53.1 (47.4–59.3) %
Cmax, Geometric LS mean ratio (90% CI) [2, 13]: 45.4 (36.8–55.9) %
increase in AUC∞ [3, 14]: ~73%
increase in Cmax [3, 14]: approximately 48%
AUC∞, Geometric LS mean ratio (90% CI) [3, 15]: 173.0 (160.7–186.3) %
Cmax, Geometric LS mean ratio (90% CI) [3, 15]: 148.3 (127.8–172.0) %
decrease in AUC∞ [4, 16]: ~63%
decrease in Cmax [4, 16]: approximately 33%
AUC∞, Geometric LS mean ratio (90% CI) [4, 17]: 37.0 (30.6–44.8) %
Cmax, Geometric LS mean ratio (90% CI) [4, 17]: 67.1 (53.1–84.8) %
effect on Cmax ([5]; co-administered with probenecid vs alone): unchanged
AUC∞, Geometric LS mean ratio (90% CI) [5, 18]: 159.8 (143.4–178.0) %
Cmax, Geometric LS mean ratio (90% CI) [5, 18]: 105.8 (92.4–121.0) %
Tmax ([6]; human, plasma, oral): 2 to 3 h
KI (inactivation) [7]: 4.01 µM
kinact [7]: 0.000377 s⁻¹
solubility [8]: decreases as pH increases
substrate for OAT1 [9]: not a substrate for OAT1
UGT1A4 substrate [11]: substrate of the UGT1A4 enzyme
SMILES: FC(F)(F)c1ccc(CNc2ccc(Cc3c[nH]c4ncc(Cl)cc34)cn2)cn1 [Pexidartinib]
subjects who experienced a TEAE ([3]; N = 16): nine
subjects with TEAE assessed as related to the study drug ([3]; pexidartinib or itraconazole): seven
subjects who experienced a TEAE ([4]; grade 1 diarrhea): single
subjects who experienced a TEAE ([5]; N = 16): Eight
subjects with TEAE considered study drug related ([5]; in vivo): four
severity of treatment-emergent adverse events (TEAEs) ([6]; all four studies): grade 1 or 2
enzyme responsible for metabolism [10]: cytochrome P450 (CYP) 3A4 as the main enzyme
